Laboratory results: ChEMBL document CHEMBL1921792, “Synthesis and anticonvulsant activity of trans- and cis-2-(2,6-dimethylphenoxy)-N-(2- or 4-hydroxycyclohexyl)acetamides and their amine analogs” (Bioorg Med Chem, 2011)

Columns and labels:
Mus musculus [1] = assay: Neurotoxicity in mouse assessed as inability to maintain equilibrium on rotarod at 100 mg/kg, ip after 0.5 hrs by rotarod test; type: toxicity, organism-based; parameters: dose 100 mg/kg, route intraperitoneal; conditions: in vivo
Procedure, shortened: (§1)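 Drug given ip to mice as a suspension in 0.5% methylcellulose. At the stated time after dosing, each mouse was placed on a 1 inch knurled rod turning at 6 rpm. Neurotoxicity = inability to stay balanced at least 1 min in each of three trials. Scored as animals toxic/animals tested in small groups.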

Mus musculus [2] = assay: Neurotoxicity in mouse assessed as inability to maintain equilibrium on rotarod at 300 mg/kg, ip after 0.5 hrs by rotarod test; type: toxicity, organism-based; parameters: dose 300 mg/kg, route intraperitoneal; conditions: in vivo; procedure, shortened: as §1
Mus musculus [3] = assay: Neurotoxicity in ip dosed mouse assessed as inability to maintain equilibrium on rotarod by rotarod test; type: toxicity, organism-based; conditions: in vivo
Procedure, shortened: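 Mice dosed ip with a suspension in 0.5% methylcellulose, then placed on a 1 inch knurled plastic rod rotating at 6 rpm. Toxicity = failure to keep equilibrium for at least 1 min in each of three trials.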

Mus musculus [4] = assay: Anticonvulsant activity in ip dosed mouse assessed as protection against maximal electric shock-induced seizures; type: functional
Mus musculus [5] = species on record: Mus musculus; assay: Protective index, ratio of TD50 for neurotoxicity in mouse to ED50 for inhibition of maximal electroshock-induced seizures in mouse; type: functional
Mus musculus [6] = assay: Neurotoxicity in mouse assessed as inability to maintain equilibrium on rotarod at 300 mg/kg, ip after 0.25 hrs using rotarod test; type: toxicity, organism-based; parameters: dose 300 mg/kg, route intraperitoneal; conditions: in vivo; procedure, shortened: as §1
Mus musculus [7] = assay: Neurotoxicity in mouse assessed as inability to maintain equilibrium on rotarod at 300 mg/kg, ip after 0.5 hrs using rotarod test; type: toxicity, organism-based; parameters: dose 300 mg/kg, route intraperitoneal; conditions: in vivo; procedure, shortened: as §1
Mus musculus [8] = assay: Neurotoxicity in mouse assessed as inability to maintain equilibrium on rotarod at 300 mg/kg, ip after 2 hrs using rotarod test; type: toxicity, organism-based; parameters: dose 300 mg/kg, route intraperitoneal; conditions: in vivo; procedure, shortened: as §1
Mus musculus [9] = assay: Neurotoxicity in mouse assessed as inability to maintain equilibrium on rotarod at 300 mg/kg, ip after 4 hrs using rotarod test; type: toxicity, organism-based; parameters: dose 300 mg/kg, route intraperitoneal; conditions: in vivo; procedure, shortened: as §1

Cc1cccc(C)c1OCC(=O)NC1CCCCC1O.Cl (racemic; 4)
Activity (Mus musculus [1]): Non-toxic | Activity (Mus musculus [2]): Non-toxic | TD50 (Mus musculus [3]): 117.73 mg/kg | ED50 (Mus musculus [4]): 78.83 mg/kg | Ratio TD50/ED50 (Mus musculus [5]): 1.493 | Activity (Mus musculus [6]): Toxic | Activity (Mus musculus [7]): Toxic | Activity (Mus musculus [8]): Non-toxic | Activity (Mus musculus [9]): Non-toxic
